Measured values from publication PMC9324959 (Angewandte Chemie (International Ed. in English), 2022).

Test system: HeLa cells
Test: Cytotoxicity assay
Type: cell-based
Settings: under the conditions used
Outline: (§1)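 Where cells were clearly affected but the curve could not be fitted, the value was flagged. "n/a" marks no effect under the conditions tested.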

Question: Which “cytotoxicity (in words)” value does the source give for `CC(=O)Nc1ccc(-c2csc(NC(=O)c3ccccc3)n2)cc1` [Compound 6] here?
Answer: not cytotoxic

Question: Which “cytotoxicity (in words)” value does the source give for `CC(=O)Nc1ccc(-c2csc(Nc3ccc(C(F)(F)F)cc3)n2)cc1` [Compound 19] here?
Answer: abrogated activity

Test system: not listed separately
Test: Cytotoxicity assay
Type: cell-based
Settings: human, HeLa cells
Outline: as §1

Question: Which IC50 at 72 h does the source give for `CC(=O)Nc1ccc(-c2csc(Nc3ccccc3)n2)cc1` [Compound 4] here?
Answer: 48 µM

Question: For `CC(=O)Nc1ccc(-c2csc(Nc3ccccc3F)n2)cc1` [Compound 8], which IC50 at 72 h is on record?
Answer: > 80 µM

Question: For `CC(=O)Nc1ccc(-c2csc(Nc3ccc(F)cc3)n2)cc1` [Compound 10], which IC50 at 72 h is on record?
Answer: > 80 µM

Question: With `CCC(=O)Nc1ccc(-c2csc(Nc3cccc(F)c3)n2)cc1` [Compound 11, N-[4-[2-(3-fluoroanilino)thiazol-4-yl]phenyl]propanamide] as the compound, how does the IC50 at 72 h read?
Answer: 38 µM

Question: For `CC(C)C(=O)Nc1ccc(-c2csc(Nc3cccc(F)c3)n2)cc1` [Compound 12], which IC50 at 72 h is on record?
Answer: 34 µM

Question: Which IC50 at 72 h does the source give for `O=C(Nc1ccc(-c2csc(Nc3cccc(F)c3)n2)cc1)C1CC1` [Compound 13] here?
Answer: 38 µM

Question: Which IC50 at 72 h does the source give for `CC(=O)Nc1ccc(-c2csc(Nc3ccccc3C)n2)cc1` [Compound 14] here?
Answer: 59 µM

Question: Which IC50 at 72 h does the source give for `CC(=O)Nc1ccc(-c2csc(Nc3cccc(C)c3)n2)cc1` [Compound 15] here?
Answer: 37 µM

Question: Which IC50 at 72 h does the source give for `CC(=O)Nc1ccc(-c2csc(Nc3ccccc3C(F)(F)F)n2)cc1` [Compound 17] here?
Answer: 71 µM

Question: With `CC(=O)Nc1ccc(-c2csc(Nc3cccc(Cl)c3)n2)cc1` [Compound 20] as the compound, how does the IC50 at 72 h read?
Answer: 19 µM

Question: For `CC(=O)Nc1ccc(-c2csc(Nc3cccc(O)c3)n2)cc1` [Compound 21], which IC50 at 72 h is on record?
Answer: 50 µM

Question: With `COc1cccc(Nc2nc(-c3ccc(NC(C)=O)cc3)cs2)c1` [Compound 22] as the compound, how does the IC50 at 72 h read?
Answer: 43 µM
